Sampled rows, rich in hits. Any-hit rate of the full collection: about 3.7%.
m-calpain inh = calpain II (pig) inhibition | AID 1236 | purified calpain II, fluorogenic peptide substrate, 30 min | inhibition, % at 16 µM | 220,000 compounds, 0.37% hits;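 active means inhibition above about 50%, limit read from the data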
ROMK primary = modulates human ROMK potassium channel activity; Tet-inducible ROMK, thallium flux fluorescence; actives lie on both sides; P48048; 130,000 compounds, 2% hits; B-score at 10 µM;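 active means signal ratio slope over the read window, or its plate-corrected B-score, at least 3 SD from the plate mean, either direction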;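 further: B-score of the F/F0 ratio slope over 7 to 12 s after thallium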
Arbovirus inh = antivirals against arbovirus infection; arbovirus infection cell-based antiviral screen; inhibition, % at 10 µM; 200,000 compounds, 0.37% hits; in the data active means inhibition above about 30%
PKD1 kinase inh = blocks activity of human protein kinase D1. PKD1 kinase fluorescence polarization assay. inhibition, % (no concentration beside the values). 200,000 compounds, 0.056% hits. AID 797; in the data active means inhibition above about 50%
Mdm2 ligase inh = inhibitors of human Mdm2 E3 ubiquitin ligase | 210,000 compounds, 0.11% hits | signal enhancement, % at 5 µM | cell-based MDM2 ubiquitination luciferase reporter, 2 h; 0 = plate control, 100 = twice control, blank-subtracted;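 active means signal enhancement of 30% or more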;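 further: luminescence tracks abundance of the self-degrading MDM2-luciferase fusion protein; higher signal means inhibition of MDM2 E3 ligase activity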
Target sequence (Q00987 whole entry, looked up, the tested form may be a part): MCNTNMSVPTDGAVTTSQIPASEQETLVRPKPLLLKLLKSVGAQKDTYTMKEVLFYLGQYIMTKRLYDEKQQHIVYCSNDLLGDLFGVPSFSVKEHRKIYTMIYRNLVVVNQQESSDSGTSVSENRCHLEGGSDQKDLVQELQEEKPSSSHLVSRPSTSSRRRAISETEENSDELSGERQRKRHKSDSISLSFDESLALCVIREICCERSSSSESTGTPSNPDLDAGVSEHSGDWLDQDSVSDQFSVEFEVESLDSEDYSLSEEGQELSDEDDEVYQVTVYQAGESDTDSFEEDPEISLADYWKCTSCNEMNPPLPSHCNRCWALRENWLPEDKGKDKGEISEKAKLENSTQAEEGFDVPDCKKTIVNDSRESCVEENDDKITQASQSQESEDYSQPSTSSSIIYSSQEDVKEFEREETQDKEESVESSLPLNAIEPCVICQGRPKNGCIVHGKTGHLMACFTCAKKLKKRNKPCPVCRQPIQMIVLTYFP
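Test system: stable mammalian line carrying autodegrading MDM2–luciferase fusion reporter; quantity: 2000 cells in each well; times: 4 h cell settling then 2 h compound exposure, 37 °C; detection: luminescence with SteadyLite reagent, 15 min at room temperature; evaluation: percent signal gain over controls, blank-subtracted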
KCC2 mod = modulators of human KCC2 chloride dependent transport; Q9H2X9; KCC2 cells, thallium flux FluoZin-2 fluorescence; B-score of Tl+ flux slope (higher = more flux/activation; lower = inhibition) at 10 µM; 190,000 compounds, 2.2% hits;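 active means thallium flux slope and its plate-corrected score both differing from the plate sample mean at a set confidence after two filtering rounds, in either direction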;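 further: slope of fluorescence scaled to starting intensity during 10 to 20 s after thallium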
* hit, by the source's call; . = not tested or not shown.

SMILES	m-calpain inh	ROMK primary	Arbovirus inh	PKD1 kinase inh	Mdm2 ligase inh	KCC2 mod
CCc1cc2ccc(C)cc2nc1SCC(=O)NNC(=O)c1ccco1	22	0.27	-8	-1	0	3*
Cc1cccc(NC(=O)COC(=O)Cc2cccc(C(F)(F)F)c2)c1C	0	.	-14	-17	-9	-0.25
CCOc1cc2[nH]c(=S)n(C(C)C)c(=O)c2cc1OCC	0	.	-9	-4	-10	9.7*
O=C(Cn1c(=S)[nH]c2ccccc2c1=O)N1CCN(c2ccc(F)cc2)CC1	8	-0.23	1	5	-10	-3.8
O=C1[C@@H]2[C@@H]3C[C@@H]([C@H]4ON=C(c5ccc(OCc6ccccc6)cc5)[C@@H]34)[C@@H]2C(=O)N1c1ccc2c(c1)OCO2	-94	.	-7	4	-1	-0.43
O=C(NCc1ccc(F)cc1)c1cc2n(n1)C(C(F)(F)F)CC(C1CC1)N2 (stereo unspecified)	66*	.	6	-5	-26	0.71
CCOC(=O)Cc1csc(NC(=S)NC(=O)c2ccccc2Br)n1	12	.	4	-10	7	50*
Cc1ccc(/C=C/C(=O)c2ccccc(=O)c2O)cc1C	-4	-0.37	-36	-1	5	32*
COc1ccc(-c2c3c([nH]c(=S)c2C#N)CCC3)cc1	-109	0.79	3	1	-1	5*
COc1cc(/C=c2\s/c(=C(/C#N)C(=O)N3CCCC3)n(-c3ccccc3)c2=O)ccc1O	-222	-1.7	-10	-2	0	-2.1
O=C(O)c1cc(N/N=C2/CC(c3ccccc3)Oc3ccccc32)ccc1Cl (stereo unspecified)	-44	0.3	32*	-1	-2	0.79
O=C(O)C1=C[C@@H](c2csc3ccccc23)C[C@@H](OCc2ccc(CO)cc2)O1	24	.	2	6	.	-3.1*
O=C(Nc1cnn(Cc2ccc(F)cc2)c1)c1cc2nc(-c3ccco3)cc(C(F)(F)F)n2n1	91*	-0.2	-5	-8	-10	.
CC(NCc1ccccc1Cl)C(=O)Nc1ccc(C#N)cc1 (stereo unspecified)	9	-1	4	-3	-17	0.59
COc1ccccc1NC(=O)COC(=O)c1ccccc1OCC(=O)Nc1ccc(SC(F)F)cc1	-10	.	-9	-2	-17	0.25
Nc1nonc1C(=O)NCCN=Cc1cc(Cc2ccccc2)cc(Br)c1O	24	2	5	-8	-10	.
O=C(NNC(=S)Nc1cccc(C(F)(F)F)c1)c1cccc(Cl)c1	-16	.	-8	-5	-22	5.8*
COC(=O)C1=NN(C(=O)c2ccccc2)C(C)(O)C1 (stereo unspecified)	-6	1.6	8	-3	-17	.
Cc1ccc(N2C(=O)/C(=C\c3ccc(C(C)C)cc3)N=C2SC2CCOC2=O)cc1 (stereo unspecified)	-24	0.097	39*	3	-3	-0.28
CCN(CC(=O)Nc1ccc(N2CCOCC2)cc1)Cc1nc2ccccc2c(=O)[nH]1	-2	.	7	3	39*	0.21
CCOc1ccccc1NC(=O)N1CCC(n2nnc3cc(C)ccc32)CC1	12	-0.89	6	4	8	0.23
CCOc1cc(/C=N/n2cnnc2)ccc1OS(=O)(=O)c1ccccc1	63*	-0.29	0	3	5	-0.18
CCn1c(COc2cccc3ccccc23)nnc1SCC(=O)OC1CCCCC1	33	-2.4	34*	-2	-15	.
COc1cc(/C=N/NC(=O)c2ccc(O)cc2)ccc1OCC(=O)N1CC(C)OC(C)C1 (stereo unspecified)	-12	.	.	.	-6	1.5
O=C(N/N=C1/C(=O)c2cccc3cccc1c23)c1ccc(Cl)cc1	-72	1.1	-25	-4	-7	4.8*
SMILES	m-calpain inh	ROMK primary	Arbovirus inh	PKD1 kinase inh	Mdm2 ligase inh	KCC2 mod
N#Cc1ccc(C(=O)Nc2nnc(-c3cccs3)o2)cc1	4	.	-9	-3	-2	6.7*
O=C(N/N=C\c1ccc(Cl)s1)c1cccs1	4	-1.2	-6	4	31*	19*
O=C(NN1C(=O)c2ccccc2NC1c1ccco1)c1ccc([N+](=O)[O-])cc1 (stereo unspecified)	62*	-0.53	4	7	-7	-0.34
CC(C)NC(=O)CCCOc1ccc(Cl)cc1Cl	1	-0.47	-3	-4	-19	0.65
COc1ccc(-c2cn[nH]c2-c2ccc(OCc3ccc([N+](=O)[O-])cc3)cc2O)cc1	3	.	8	-3	-10	-0.016
Cc1ccc(NCc2n[nH]c(=S)n2-c2ccccc2)c(C)c1	-13	0.077	11	-6	-5	-0.29
